We go through 13 compounds from PubChem BioAssay AID602316 (Southern Research Specialized Biocontainment Screening …, 2012).

The source made the active and inactive calls.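 The calls were made as follows: active = inhibition of at least 30% at any tested concentration; inactive = the rest.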

In the first assay the target is M18 aspartyl aminopeptidase (Plasmodium falciparum 3D7). Kind of assay: PfM18AAP enzyme inhibition, dose response, selectivity assay for PfM17LAP inhibitor project, biochemical, QFRET, H-Glu-NHMec substrate, set 3 (AID 602316). Particulars: recombinant PfM18AAP, H-Glu-NHMec fluorogenic cleavage. A digest of the protocol: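 incubation = 90 min reaction, room temperature | material = recombinant PFM18AAP enzyme | compound dosing = 10-point twofold series, 100 to 0.2 µM, 2% DMSO | reagent = H-Glu-NHMec substrate, 0.1 mM | controls = no-enzyme background wells | measure = % inhibition and fitted IC50 | replication = each dose tested in triplicate | detection = NHMec fluorescence at 370/460 nm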
`CCCOc1ccc(CC(=O)NO)cc1`: the IC50 is 26.1 µM. Regarding `CCC(C)Oc1ccc(CC(=O)NO)cc1` (stereo not drawn), the half-maximal inhibitory concentration (IC50) was 27.7 µM. Take `CCCCOc1ccc(C(C)C(=O)NO)cc1` (stereo not drawn): the IC50 is 21.7 µM. Turning to `CCCCOc1cccc(CC(=O)NO)c1`, the IC50 was 29.1 µM.

Staying with this assay, now noted: recombinant PfM18AAP, H-Glu-NHMec fluorogenic cleavage; at 100 µM (top of the series).
`CCCCOc1ccc(C(C)(C)C(=O)NO)cc1`: the inhibition result is “inactive”. On to `CCCCOc1ccc(CN(O)C(=O)c2ccccc2)cc1`, for which the inhibition result was “inactive”. As for `CCCCOc1ccc(C(C)C(=O)O)cc1` (stereo not drawn), the inhibition entry was “inactive”. Turning to `CCCCOc1cccc(CC(=O)OC)c1`, the inhibition result is “inactive”. On the same count and under the same terms, the result for `CCCCOc1ccc(CN(O)C(C)=O)cc1` reads “inactive”; that for `CCCCOc1ccc(C(C)C(=O)OC)cc1` (stereo not drawn), “inactive”. Turning to `CCCCOc1ccc(C(C)(C)C(=O)O)cc1`, the inhibition result was “inactive”. In the case of `CCCOc1ccc(CC(=O)O)cc1`, the inhibition entry is “inactive”. For `CN(C)CCOc1ccc(CC(=O)O)cc1`, the inhibition result was “inactive”.
